Experimental data: ChEMBL document CHEMBL5038571, “Design and Synthesis of EZH2-Based PROTACs to Degrade the PRC2 Complex for Targeting the Noncatalytic Activity of EZH2” (J Med Chem, 2021)
Active and inactive are the calls of the source. The rule behind the calls is not given here.

Experiments:
WSUDLCL2 = test: Upregulation of ADRB2 mRNA expression in human WSUDLCL2 cells at 1 uM incubated for 48 hrs by qRT-PCR analysis; assay type: functional, cell-based
Method in brief: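 WSU-DLCL-2 or Pfeiffer cells treated 48 h. Trizol RNA extraction, reverse transcription, SYBR qPCR (95 °C 30 s; 40 cycles of 95 °C 6 s, 60 °C 20 s). mRNA normalized to DMSO-treated cells; mean ± SD of three independent experiments, t-test.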

[1] = target: T1, Protein cereblon/Histone-lysine N-methyltransferase EZH2 (Homo sapiens) (UniProt Q15910+Q96SW2); test: PROTAC activity at CRBN E3 ligase/EZH2 in PRC2 complex in human DU-145 cells assessed as induction of SUZ12 degradation by measuring reduction in SUZ12 protein level at 1 uM incubated for 48 hrs by Western blot analysis; assay type: cell-based
Method in brief: (§1)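 Cancer cell lines exposed to 1 μM compound for 48 h. Lysates immunoblotted (SDS-PAGE, nitrocellulose, 5% milk block, primary antibody overnight at 4 °C) for EZH2, SUZ12, EED, RbAp48 and H3K27me3. Bands quantified by densitometry and normalized to GAPDH.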

[2] = target: T1, Protein cereblon/Histone-lysine N-methyltransferase EZH2 (Homo sapiens); test: PROTAC activity at CRBN E3 ligase/EZH2 in PRC2 complex in human WSUDLCL2 cells assessed as downregulation of RbAp48 expression at 1 uM pretreated with EPZ6438 for 4 hrs followed by compound addition and measured after 48 hrs by Western blot analysis; assay type: cell-based
Method in brief: (§2)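 WSU-DLCL-2 cells pretreated 4 h with the named inhibitor, then compound added and incubated a further 48 h. EZH2, SUZ12, EED and RbAp48 measured by western blot (nitrocellulose transfer, skim-milk block, primary antibody overnight at 4 °C, chemiluminescent detection).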

[3] = target: T1, Protein cereblon/Histone-lysine N-methyltransferase EZH2 (Homo sapiens); test: PROTAC activity at CRBN E3 ligase/EZH2 in PRC2 complex in human WSUDLCL2 cells assessed as effect on SUZ12 mRNA expression at 1 uM incubated for 48 hrs by RT-qPCR analysis; assay type: cell-based
Method in brief: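 WSU-DLCL-2 cells treated 48 h with 1 μM compound. Total RNA extracted with Trizol and reverse-transcribed. SYBR qPCR run as 95 °C 30 s, then 40 cycles of 95 °C 6 s and 60 °C 20 s. PRC2 subunit mRNA normalized to the DMSO-treated group; mean SD, t-test.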

[4] = target: T1, Protein cereblon/Histone-lysine N-methyltransferase EZH2 (Homo sapiens); test: PROTAC activity at CRBN E3 ligase/EZH2 in PRC2 complex in human A2780 cells assessed as induction of RbAp48 degradation by measuring reduction in RbAp48 protein level at 1 uM incubated for 48 hrs by Western blot analysis; assay type: cell-based; method in brief: as §1
A549 [5] = test: Downregulation of CHEK1 mRNA expression in human A549 cells at 10 uM incubated for 48 hrs by qRT-PCR analysis; assay type: functional, cell-based
Method in brief: (§3)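 Cells treated 48 h. Total RNA extracted with Trizol, reverse-transcribed, and SYBR RT-qPCR run: 95 °C 30 s, then 40 cycles of 95 °C 6 s and 60 °C 20 s. mRNA normalized to the DMSO-treated group. Mean SD of three independent experiments, t-test versus DMSO.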

[6] = target: T1, Protein cereblon/Histone-lysine N-methyltransferase EZH2 (Homo sapiens); test: PROTAC activity at CRBN E3 ligase/EZH2 in PRC2 complex in human WSUDLCL2 cells assessed as induction of SUZ12 degradation at 10 uM incubated for 48 hrs by Western blot analysis; assay type: cell-based
[7] = target: T1, Protein cereblon/Histone-lysine N-methyltransferase EZH2 (Homo sapiens); test: PROTAC activity at CRBN E3 ligase/EZH2 in PRC2 complex in human WSUDLCL2 cells assessed as downregulation of RbAp48 expression at 1 uM pretreated with GSK126 for 4 hrs followed by compound addition and measured after 48 hrs by Western blot analysis; assay type: cell-based; method in brief: as §2
[8] = target: T1, Protein cereblon/Histone-lysine N-methyltransferase EZH2 (Homo sapiens); test: PROTAC activity at CRBN E3 ligase/EZH2 in PRC2 complex in human WSUDLCL2 cells assessed as induction of RbAp48 degradation at 1 uM measured up to 2 hrs by Western blot analysis; assay type: cell-based; details: time hrs <=2
[9] = target: T1, Protein cereblon/Histone-lysine N-methyltransferase EZH2 (Homo sapiens); test: PROTAC activity at CRBN E3 ligase/EZH2 in PRC2 complex in human WSUDLCL2 cells assessed as downregulation of EED expression at 1 uM pretreated with EPZ6438 for 4 hrs followed by compound addition and measured after 48 hrs by Western blot analysis; assay type: cell-based; method in brief: as §2
A549 [10] = test: Downregulation of CEP76 mRNA expression in human A549 cells at 10 uM incubated for 48 hrs by qRT-PCR analysis; assay type: functional, cell-based; method in brief: as §3
[11] = target: T1, Protein cereblon/Histone-lysine N-methyltransferase EZH2 (Homo sapiens); test: PROTAC activity at CRBN E3 ligase/EZH2 in PRC2 complex in human LNCaP cells assessed as induction of EZH2 degradation by measuring reduction in EZH2 protein level at 1 uM incubated for 48 hrs by Western blot analysis; assay type: cell-based; method in brief: as §1
NCI-H1299 = test: Downregulation of TACC3 mRNA expression in human NCI-H1299 cells at 10 uM incubated for 48 hrs by qRT-PCR analysis; assay type: functional, cell-based; method in brief: as §3
[12] = target: T1, Protein cereblon/Histone-lysine N-methyltransferase EZH2 (Homo sapiens); test: PROTAC activity at CRBN E3 ligase/EZH2 in PRC2 complex in human WSUDLCL2 cells assessed as downregulation of EED expression at 1 uM pretreated with lenalidomide for 4 hrs followed by compound addition and measured after 48 hrs by Western blot analysis; assay type: cell-based; method in brief: as §2
[13] = target: T1, Protein cereblon/Histone-lysine N-methyltransferase EZH2 (Homo sapiens); test: PROTAC activity at CRBN E3 ligase/EZH2 in PRC2 complex in human WSUDLCL2 cells assessed as induction of EED degradation by measuring reduction in EED protein level at 1 uM measured after 48 to 72 hrs by Western blot analysis; assay type: cell-based; details: time 48-72 hrs
[14] = target: T1, Protein cereblon/Histone-lysine N-methyltransferase EZH2 (Homo sapiens); test: PROTAC activity at CRBN E3 ligase/EZH2 in PRC2 complex in human LNCaP cells assessed as reduction in H3K27me3 level at 1 uM incubated for 48 hrs by Western blot analysis; assay type: cell-based
Method in brief: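 Cells cultured in DMEM or RPMI 1640 with 10% FBS and 1% penicillin-streptomycin, 37 °C, 5% CO2; exposed to 1 μM compound for 48 h. Lysates run on SDS-PAGE and transferred to nitrocellulose. Blocked 2 h in 5% skim milk, primary antibody overnight at 4 °C, then secondary antibody. Chemiluminescent detection of PRC2 subunits and H3K27me3.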

[15] = target: T1, Protein cereblon/Histone-lysine N-methyltransferase EZH2 (Homo sapiens); test: PROTAC activity at CRBN E3 ligase/EZH2 in PRC2 complex in human WSUDLCL2 cells assessed as induction of RbAp48 degradation incubated for 48 hrs by Western blot analysis; assay type: cell-based; details: dose 1-10 µM
[16] = target: T1, Protein cereblon/Histone-lysine N-methyltransferase EZH2 (Homo sapiens); test: PROTAC activity at CRBN E3 ligase/EZH2 in PRC2 complex in human WSUDLCL2 cells assessed as induction of SUZ12 degradation incubated for 48 hrs by Western blot analysis; assay type: cell-based; details: dose 1-10 µM
Method in brief: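 WSU-DLCL-2 cells treated 48 h (1 μM for the single-concentration screen), lysed; SDS-PAGE, nitrocellulose transfer, 5% milk block, primary antibody 4 °C overnight, chemiluminescence. Bands quantified by densitometry, normalized to GAPDH, expressed relative to DMSO-treated cells; mean ± SD of three independent experiments, t-test.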

[17] = target: T1, Protein cereblon/Histone-lysine N-methyltransferase EZH2 (Homo sapiens); test: PROTAC activity at CRBN E3 ligase/EZH2 in PRC2 complex in human WSUDLCL2 cells assessed as downregulation of EZH2 expression at 1 uM pretreated with EPZ6438 for 4 hrs followed by compound addition and measured after 48 hrs by Western blot analysis; assay type: cell-based; method in brief: as §2

T1 sequence (Q15910 whole entry, looked up): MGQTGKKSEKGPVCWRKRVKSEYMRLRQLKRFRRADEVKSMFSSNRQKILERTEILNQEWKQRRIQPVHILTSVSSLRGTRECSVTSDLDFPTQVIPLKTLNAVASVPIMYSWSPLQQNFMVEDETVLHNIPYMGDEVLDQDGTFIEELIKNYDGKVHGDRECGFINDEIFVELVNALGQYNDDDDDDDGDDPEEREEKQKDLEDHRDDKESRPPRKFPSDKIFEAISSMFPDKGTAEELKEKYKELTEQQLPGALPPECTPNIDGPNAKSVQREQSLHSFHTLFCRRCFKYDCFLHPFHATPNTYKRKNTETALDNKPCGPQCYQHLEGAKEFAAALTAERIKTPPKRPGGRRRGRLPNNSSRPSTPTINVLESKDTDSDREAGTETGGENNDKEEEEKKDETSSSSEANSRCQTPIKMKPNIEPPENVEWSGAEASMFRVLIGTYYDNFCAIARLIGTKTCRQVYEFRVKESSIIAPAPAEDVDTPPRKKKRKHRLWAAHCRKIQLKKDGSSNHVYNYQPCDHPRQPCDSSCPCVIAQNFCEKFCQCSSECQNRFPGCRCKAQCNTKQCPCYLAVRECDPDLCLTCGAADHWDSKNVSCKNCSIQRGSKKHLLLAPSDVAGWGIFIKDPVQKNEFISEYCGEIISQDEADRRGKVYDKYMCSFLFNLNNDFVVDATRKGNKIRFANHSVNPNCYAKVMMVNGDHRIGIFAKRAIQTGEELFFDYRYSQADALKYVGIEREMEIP
T1 sequence (Q96SW2 whole entry, looked up): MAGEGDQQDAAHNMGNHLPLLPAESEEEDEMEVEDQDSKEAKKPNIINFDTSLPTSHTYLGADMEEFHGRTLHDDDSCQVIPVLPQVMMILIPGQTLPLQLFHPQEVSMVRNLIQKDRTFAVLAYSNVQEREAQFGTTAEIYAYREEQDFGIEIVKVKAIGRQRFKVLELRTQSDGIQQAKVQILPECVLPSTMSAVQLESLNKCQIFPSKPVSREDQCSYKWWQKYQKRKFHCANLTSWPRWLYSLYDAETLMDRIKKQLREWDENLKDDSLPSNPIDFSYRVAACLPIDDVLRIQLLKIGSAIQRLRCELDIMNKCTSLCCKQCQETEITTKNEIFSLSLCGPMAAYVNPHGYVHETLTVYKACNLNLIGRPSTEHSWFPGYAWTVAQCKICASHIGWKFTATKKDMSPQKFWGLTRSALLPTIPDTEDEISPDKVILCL

Activity [1]: Active
Activity [2]: inactive
Activity [3]: inactive
Activity [4]: Active
Activity [6]: inactive
Activity [7]: inactive
Activity [8]: inactive
Activity [9]: inactive
Activity [11]: Active
Activity [12]: inactive
Activity [13]: Active
Activity [14]: Active
Activity [15]: Dose-Dependent Effect
Activity [16]: Dose-Dependent Effect
Activity [17]: inactive
SMILES: CCN(c1cc(-c2ccc(CN3CCN(CCCCCCCOc4cccc5c4C(=O)N(C4CCC(=O)NC4=O)C5=O)CC3)cc2)cc(C(=O)NCc2c(C)cc(C)[nH]c2=O)c1C)C1CCOCC1 (centres undefined)
Activity (WSUDLCL2): Active
Activity (A549 [5]): Active
Activity (A549 [10]): Active
Activity (NCI-H1299): Active
